A word on the AUC: it is concentration integrated over time. The term Cmax denotes the maximum level reached in the sampled fluid or tissue. By bioavailability is commonly meant dose-corrected exposure relative to a reference, in per cent. One may read the Tmax as the time from dosing to the highest level. As a reminder, the half-life is the time in which the quantity being followed falls by half. Broadly, the inhibition is the relative decrease from the control value, in per cent. In general, Ki refers to a dissociation constant, usually derived from enzyme kinetics or from competition with a known ligand. In general, ED50 refers to the midpoint of the dose-response relation.

Experimental findings from ChEMBL document CHEMBL1132620, “Piperazine imidazo[1,5-a]quinoxaline ureas as high-affinity GABAA ligands of dual functionality” (J Med Chem, 1999) are described below.

Data set [1] in a line: Area under the curve was determined for the compound after iv dose of 4.97 mg/kg in rats. It is filed as ADME, organism-based. The arrangement: dose 4.97 mg/kg, route intravenous. The note with it: rat, in vivo.
Data set [2] can be described thus: Total plasma clearance was determined for the compound after iv dose of 4.97 mg/kg in rats. It is filed as ADME, organism-based. Further details: dose 4.97 mg/kg, route intravenous. The note with it: rat, read-out: Clp (converted).
Data set [3] in a line: Area under curve was determined for the compound after po dose of 5.03 mg/kg in rats. Format: ADME, organism-based. Conditions: rat, in vivo. Further details: dose 5.03 mg/kg, route oral.
Data set [4] in a line: Maximum serum concentration was determined for the compound after po dose of 5.03 mg/kg in rats. Conditions: rat. The arrangement: dose 5.03 mg/kg, route oral. It is filed as ADME, organism-based.
Data set [5] in a line: Oral bioavailability at a dose of 5.03 mg/kg in rats. Format: ADME, organism-based. The note with it: rat, in vivo.
Data set [6] in a line: Time at which Cmax was reached was determined for the compound after po dose of 5.03 mg/kg in rats. Conditions: rat, in vivo. The arrangement: dose 5.03 mg/kg, route oral. It is filed as ADME, organism-based. The method, boiled down: (§1)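 Male Sprague–Dawley rats dosed orally with compound in a solution formulation, n = 3–4 per compound; serum drug concentrations measured over time, lower limit of quantitation 50 ng/mL. Tmax reported as the range of observed values across animals.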

A short description of data set [7]: half-life after po dose of 5.03 mg/kg in rats. The note with it: rat, in vivo. The arrangement: dose 5.03 mg/kg, route oral. Format: ADME, organism-based.
The target of data set [8] is T1, GABA-A receptor; anion channel (Rattus norvegicus) (UniProt O09028+P15431+P18506+P18508+P19969+P20236+P23574+P23576+P28471+P28473+P30191+P62813+P63079+P63138+Q91ZM7+Q9ES14). As to the kind of experiment: (§2) Displacement of [3H]flunitrazepam from GABA-A benzodiazepine receptor of rat cortical membranes. Further details: concentration or dose not given beside the values. Format: cell membranes. The note with it: Membrane, concentration not given here. The method, boiled down: (§3)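 Rat membranes incubated 60 min at 4 °C with [3H]flunitrazepam, 50 µg membrane protein and graded test drug in 200 µL containing NaCl, 10 mM Hepes/Tris pH 7.4 and 1 mM MgCl2; bound ligand separated by rapid filtration on GF/B; mean affinity, SE ≤10% of mean.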

Data set [9] addresses GABA-A receptor; anion channel. The description is as §2. It is filed as cell membranes, Membrane. In a few lines: as §3
The target in data set [10] is T1, GABA-A receptor; anion channel (Rattus norvegicus). As to the kind of experiment: Shift in [35S]TBPS binding to GABA-A Benzodiazepine receptor of rat brain membrane.
Data set [11] concerns the target GABA-A receptor; alpha-1/beta-2/gamma-2 (Homo sapiens) (UniProt P14867+P47870+P18507). As to the kind of experiment: In vitro GABA-mediated chloride current in A293 cells expressing GABA-A benzodiazepine receptor alpha-1-beta-2-gamma-2 subunits at 5 uM. It is filed as functional, cell-based. Conditions: HEK293.
The target of data set [12] is GABA A receptor alpha-3/beta-2/gamma-2 (Homo sapiens) (UniProt P47870+P18507+P34903). As to the kind of experiment: In vitro GABA-mediated chloride current in A293 cells expressing GABA-A benzodiazepine receptor alpha-3-beta-2-gamma-2 subunits at 5 uM. Format: functional, cell-based. Conditions: HEK293.
The species named for data set [13] is Mus musculus. As to the kind of experiment: Ability to antagonize the muscle relaxation effect in mice caused by a benzodiazepine full agonist, triazolam. Format: functional. The method, boiled down:
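Muscle relaxation induced by triazolam; test compound and triazolam given separately, traction scored 30 min after dosing; ED50 for blocking the relaxant effect.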

Data set [14] deals with Mus musculus. As to the kind of experiment: In vivo efficacy is evaluated by percent control of cerebellar GMP levels in (drug+stress) treated mice/mice under stress. It is filed as functional. The arrangement: concentration or dose not given beside the values. In a few lines: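 Male CF-1 mice given drug orally in vehicle 122 before electric footshock stress, controls given vehicle (1 mL/100 g); killed 30 min after treatment; cerebellum homogenized in 1% perchloric acid, iced 30 min, boiled 5 min, spun 17000g 20 min; supernatant cGMP by radioimmunoassay, expressed as % of stress control.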

Data set [15] relates to Mus musculus. As to the kind of experiment: In vivo acute electroshock physical dependence activity in mice; Not active. It is filed as functional, organism-based.
In data set [16] the test system is Rattus norvegicus. As to the kind of experiment: In vivo efficacy evaluated for ability to antagonize metrazole induced clonic convulsions in rat after ip injection. It is filed as functional.
The test system of data set [17] is Rattus norvegicus. As to the kind of experiment: Mean number of shocks produced by CDPZ in rats at a dose of 12 mg/kg was determined by vogel's punished licking assay. It is filed as functional. The method, boiled down:
(§4)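 Vogel punished licking test in rats; number of shocks accepted recorded per dose group (n 6–10); each dose compared with the 0 mg/kg group of the same experiment by Wilcoxon rank sum test.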

Data set [18] has as its system Rattus norvegicus. As to the kind of experiment: Mean number of shocks produced by the compound in rats at a dose of 0 mg/kg was determined by vogel's punished licking assay. Format: functional. The method, boiled down: as §4
For data set [19], the system named is Rattus norvegicus. As to the kind of experiment: Mean number of shocks produced by the compound in rats at a dose of 0.3 mg/kg was determined by vogel's punished licking assay. It is filed as functional. The method, boiled down:
as §4

The test system of data set [20] is Rattus norvegicus. As to the kind of experiment: Mean number of shocks produced by the compound in rats at a dose of 1 mg/kg was determined by vogel's punished licking assay. Format: functional. The method, boiled down:
as §4

Data set [21] deals with Rattus norvegicus. As to the kind of experiment: Mean number of shocks produced by the compound in rats at a dose of 10 mg/kg was determined by vogel's punished licking assay. Format: functional. In a few lines: as §4
Data set [22] relates to Rattus norvegicus. As to the kind of experiment: Mean number of shocks produced by the compound in rats at a dose of 3 mg/kg was determined by vogel's punished licking assay. Format: functional. The method, boiled down:
as §4

Data set [23] in a line: Half-life after iv dose of 4.97 mg/kg in rats. It is filed as ADME, organism-based. Further details: dose 4.97 mg/kg, route intravenous. The note with it: rat, in vivo.
Data set [24] can be described thus: Area under curve was determined for the compound after po dose of 5.46 mg/kg in rats. It is filed as ADME, organism-based. The arrangement: dose 5.46 mg/kg, route oral. The note with it: rat, in vivo.
Data set [25] in a line: Maximum serum concentration after po dose of 5.46 mg/kg in rats. Conditions: rat. The arrangement: dose 5.46 mg/kg, route oral. Format: ADME, organism-based.
A short description of data set [26]: Time at which Cmax was reached was determined for the compound after po dose of 5.46 mg/kg in rats. It is filed as ADME, organism-based. The arrangement: dose 5.46 mg/kg, route oral. The note with it: rat, in vivo. In a few lines: as §1
Data set [27] is described as follows: Half-life after po dose of 5.46 mg/kg in rats. It is filed as ADME, organism-based. Further details: dose 5.46 mg/kg, route oral. Conditions: rat, in vivo.
In data set [28] the target is T1, GABA-A receptor; anion channel (Rattus norvegicus). As to the kind of experiment: Inhibition of [35S]TBPS binding to GABA-A Benzodiazepine receptor of rat brain membranes. Format: cell membranes. The note with it: Membrane.

The source made the active and inactive calls. No cut-off for these calls is given here.

Turning to `C[C@@H]1CN(C(=O)N2Cc3c(C(=O)OC(C)(C)C)ncn3-c3ccc(C(F)(F)F)cc32)C[C@H](C)N1`, the AUC came to 7470 ng·h/mL in [1] and 6430 ng·h/mL in data set [3]. For the same molecule, the clearance in data set [2] was 12.2 mL/min/kg. Further, in data set [4], the peak level (Cmax) was 1160 ng/mL. For the same molecule, in [5], the bioavailability is 84%. Further, the time of peak concentration (Tmax) in data set [6] is 1 h. Further, the half-life in [7] was 2.7 h; in data set [23], 2.4 h. Besides, the inhibition in data set [8] is 52%. Besides, the affinity in [9], expressed as Ki, was 32.4 nM. Also, in data set [10], the Shift was found to be 0.31. The results for the Change in Cl- current in data set [11] and in data set [12] were 0.5 and 0.1, respectively. The results for the ED50 in the data set listed under Mus musculus [13] and with Rattus norvegicus [16] were greater than 30 mg/kg and 21 mg/kg, respectively. Further, in the data set with Mus musculus [14], the Control is 36%. For the same molecule, the Acute electroshock activity result in the data set on Mus musculus [15] was “inactive”. The “Mean no. of shocks” value stood at 23 in the data set with Rattus norvegicus [17]; 4.9 with Rattus norvegicus [18]; 4.6 in the data set on Rattus norvegicus [19]; 4.9 in the data set on Rattus norvegicus [20]; 7.9 in the data set with Rattus norvegicus [21]; 6.4 in the data set on Rattus norvegicus [22].
`CC(C)(C)OC(=O)c1ncn2c1CN(C(=O)N1CCCC1)c1cc(Cl)ccc1-2.CCCC(=O)O` registered an AUC in data set [24] of 3680 ng·h/mL. This molecule also registered a Cmax in data set [25] of 330 ng/mL. In addition, in data set [26], the Tmax amounted to 1 h. In [27], the half-life was 7.6 h. In addition, in data set [9], the affinity, expressed as Ki, was 2.56 nM. Also, in data set [28], the Shift turned out to be 0.53. The molecule also came in with a Change in Cl- current in data set [11] of 0.38. The ED50 stood at 14 mg/kg in the data set listed under Mus musculus [13] and 29.7 mg/kg in the data set with Rattus norvegicus [16]. This molecule also yielded a Control in the data set with Mus musculus [14] of 105%. Besides, the Acute electroshock activity result in the data set with Mus musculus [15] was “inactive”.
